High-throughput results: PubChem, several laboratories
This is one part of a sample in which hits are shown more often than they occur.
HCT116 PTEN-null – suppresses growth of cells with PTEN deletion; HCT116 PTEN-null viability, CellTiter-Glo, 60 h; hits give low values; viability, % at 10 µM; 140,000 compounds, 1.2% hits;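 active = viability at or below a set limit, 4 SD under the median of all tested compounds, cut at about 3.7% in these data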;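 note: PTEN knockout HCT116 line with beta catenin targeted HCT116 as companion control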
HUVEC inhibit – human endothelial cell proliferation inhibition. HUVEC proliferation, CellTiter-Glo luminescence, 72 h; hits give low values. viability, % at 10 µM (by protocol). 86,000 compounds, 1.1% hits. AID 648;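 active = viability at or below 30%; inactive = viability above 30%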
H69AR growth 86K – growth inhibitors of human H69AR lung tumor cells | H69AR lung tumor viability, ATP luminescence, 72 h; hits give low values | viability, % at 10 µM | 85,000 compounds, 6% hits;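 active = viability at or below 40%; inactive = viability above 40%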;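 note: multidrug resistant small cell line overexpressing MRP-1 efflux transporter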
Fibroblast inh – blocks proliferation of human lung fibroblasts; LL 47 human lung fibroblast viability, ATP luminescence; hits give low values; viability, % at 10 µM; 85,000 compounds, 1.1% hits; AID 719;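 active = viability at or below 50% in the single dose screen; inactive = viability above 50%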;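 note: compound exposure lasted 72 h before the ATP readout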
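Material: human lung fibroblast line LL 47, low passage; Evaluation: viability percentage against median untreated-cell control; Buffer or medium: 15% FBS in IMEM; Incubation: 72 h compound exposure at 37 °C after overnight plating; Dosing: 0.1% DMSO in all compound wells; Measured by: CellTiter-Glo luminescence.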
HCT116 bCat-KO – beta-catenin-lacking colon tumor cell growth suppression. AID 818. HCT116 beta-catenin knockout viability, CellTiter-Glo, 60 h; hits give low values. viability, % at 10 µM. 140,000 compounds, 1.5% hits;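 active = viability at or under a set limit, the compound median less 4 SD, cut at about 6% in these data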
Pyk2 oligo antag – Pyk2 (human) oligomerization antagonism | Q14289 | Q293 cells, Pyk2 FERM NanoBiT luminescence; hits give low values | z-score (the deposit names both 25 µM and 10 µM) | 99,000 compounds, 0.83% hits;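 active = Z-score of -3 or lower, scaled per plate to the spread of control and sample wells; inactive = z-score above -3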;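 note: negative z-score means lost luminescence so less FERM oligomerization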
A number is an active result; n = inactive; x = no result shown.

SMILES	HCT116 PTEN-null	HUVEC inhibit	H69AR growth 86K	Fibroblast inh	HCT116 bCat-KO	Pyk2 oligo antag
CC(CCc1ccccc1)NC(=O)c1cccs1 (stereo not drawn)	n	x	x	x	n	n
Cc1ccc(Nc2nc3ccccc3nc2-n2nc(C)cc2C)cc1	n	n	n	n	n	x
Cc1ccc(C(C(=O)NC2CCCC2)N(Cc2ccc3c(c2)OCO3)C(=O)Cc2cccs2)cc1 (stereo not drawn)	n	n	n	n	n	n
CCCCn1c(-c2nonc2N)nc2ccccc21	n	n	30.0	n	n	n
O=C(NC1CCCCC1)C(c1ccccc1)N(Cc1ccc2c(c1)OCO2)C(=O)c1cnsn1 (stereo not drawn)	n	n	38	n	n	n
O=S(=O)(CCSc1nc2ccccc2o1)c1nc2ccccc2s1	3.5	12	n	6.2	5.1	-3.1
CCOC(=O)c1ccccc1NC(=O)Cn1c(-c2nonc2N)nc2ccccc21	n	n	27.0	46.7	n	n
Cc1cc(C)c2c(N)c(-c3nc4ccccc4[nH]3)sc2n1	n	n	n	n	n	n
Fc1cccc(Nc2ncnc3c2cnn3-c2ccccc2)c1	x	n	14	n	x	x
Cc1oc(-c2ccccc2F)nc1CN1CCC(C(=O)NCCC2=CCCCC2)CC1	n	20	n	n	n	n
CCOC(=O)Cc1cc(=O)n2[nH]c(C)c(-c3ccccc3)c2n1	n	n	n	n	n	n
CCn1c(COc2ccccc2C)nnc1SCC(=O)CC(=O)Nc1ccccc1	n	n	n	n	n	n
O=C(Nc1ccc(Cl)cc1)Nc1nnc(Cc2ccc([N+](=O)[O-])cc2)s1	n	x	x	x	n	x
CCCC(=O)C1=C(O)C(C(=O)OC)C(C)(C)CC1=Nc1ccncc1 (stereo not drawn)	n	n	n	n	n	n
O=C(Cn1ncc(Cl)c(Cl)c1=O)NCC1CCCCC1	1.5	x	x	x	1.8	n
CCN(CC)S(=O)(=O)c1ccc2c(c1)nc(CCC(=O)Nc1cccc(C(F)(F)F)c1)n2CC	n	n	14	n	n	n
CCn1ncc(C2=NOC(C(=O)Nc3cc(OC)c(Cl)cc3OC)C2)c1C (stereo not drawn)	n	n	38.8	n	n	n
CCOC(=O)C1CCN(c2ncnc3c2[nH]c2cccc(OC)c23)CC1	n	n	22.9	n	n	n
COc1ccc(C(=O)N2N=C(c3cccc(OC)c3)CC2(O)C(F)(F)F)cc1 (stereo not drawn)	n	x	x	x	n	x
Cc1cccc(Cn2c(=O)c3c(nc4n3CCCN4Cc3ccccc3)n(C)c2=O)c1	n	n	n	n	n	n
Cc1oc(-c2cccc(Cl)c2)nc1CN1CCC(C(=O)N2CCN(c3ccccc3F)CC2)CC1	x	16	5.8	n	x	x
O=C(Nc1ccc(N2CCOCC2)cc1)Nc1ccc2nc(-c3ccco3)c(-c3ccco3)nc2c1	n	22.3	9.5	n	n	n
O=c1cc2[nH]c3ccccc3c(=O)n2nc1-c1ccccc1	n	x	x	x	n	-3.1
c1ccc(Cn2nnc3c(N4CCOCC4)ncnc32)cc1	n	x	x	x	n	x
CCN(C1CCCCC1)S(=O)(=O)c1ccc(S(=O)(=O)N(CC(=O)Nc2ccccc2)C2CC2)cc1	n	n	n	n	n	n
SMILES	HCT116 PTEN-null	HUVEC inhibit	H69AR growth 86K	Fibroblast inh	HCT116 bCat-KO	Pyk2 oligo antag
Cc1cccc(OCC(=O)Nc2cc(C)ccc2O)c1	n	n	24.4	n	n	n
Cn1c(N/N=C/c2c[nH]c3ccccc23)nc2ccccc21	0.9	x	x	x	1.5	n
Cc1ccc(C)c(N2CCN(CCCNC(=O)Cn3cc4c(n3)CCC(C)C4)CC2)c1 (stereo not drawn)	n	15	n	n	n	x
COc1ccc(C2(CNC(=O)/C=C\c3ccco3)CCCC2)cc1OC	n	x	x	x	n	n
O=C(OCn1ncc(Cl)c(Cl)c1=O)c1ccc(F)cc1	0.5	x	x	x	0.8	x
Cc1ccc(C)c(S(=O)(=O)NCc2ccc(C(=O)N3CCN(C)CC3)cc2)c1	n	n	n	n	n	n
CC1Oc2ccccc2N(CC(=O)N(Cc2ccccc2)Cc2ccccn2)C1=O (stereo not drawn)	n	n	n	n	n	n
Cc1cccc(NC(=O)/C=C/c2ccc([N+](=O)[O-])s2)c1	1.1	x	x	x	2.8	x
Cc1ccc(-c2noc(C3CCCN(S(=O)(=O)c4ccc5ccccc5c4)C3)n2)o1 (stereo not drawn)	n	n	n	n	n	n
COc1cc(OC)c2nc(C)c3c(c2c1)N(c1ccc(O)cc1)CC3	n	x	x	x	4.5	n
